The source of these data is ChEMBL document CHEMBL1136720, “Orally active, antimalarial, anticancer, artemisinin-derived trioxane dimers with high stability and efficacy” (J Med Chem, 2003).

In one experiment the test system is Plasmodium falciparum. Briefly: In vitro antimalarial activity against chloroquine-sensitive Plasmodium falciparum NF 54. The experiment is classed as functional, organism-based. In outline:
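In vitro test run in quadruplicate for each set, with the value taken from a fitted dose–response curve. Artemisinin was run as a concurrent control (n = 10).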

Experiment [1] relates to Mus musculus. As to the kind of experiment: In vivo antimalarial activity in mice (Mus musculus) infected with Plasmodium berghei NY malaria parasite after intravenous administration for 4 days. In kind it is functional. The settings on record: 96 h. Summed up: (§1)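 Mice infected with P. berghei NY were given drug intravenously or orally (per line) daily for 4 days, following a published protocol. The work was run as two separate groups of experiments, each with its own reference drugs.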

Experiment [2] relates to Mus musculus. Briefly: In vivo antimalarial activity in mice (Mus musculus) infected with Plasmodium berghei NY malaria parasite after oral administration determined as parasite suppression at 10 mg/kg. The experiment is classed as functional. In outline: as §1
For experiment [3], the system named is Mus musculus. Briefly: In vivo antimalarial activity in mice (Mus musculus) infected with Plasmodium berghei NY malaria parasite after oral administration for 4 days. The settings on record: 96 h. In kind it is functional. Summed up:
as §1

In experiment [4] the test system is Mus musculus. As to the kind of experiment: In vivo antimalarial activity in mice (Mus musculus) infected with Plasmodium berghei NY malaria parasite after intravenous administration determined as parasite suppression at 10 mg/kg. In kind it is functional. Summed up: as §1
For experiment [5], the system named is Mus musculus. As to the kind of experiment: In vivo antimalarial activity in mice (Mus musculus) infected with Plasmodium berghei NY malaria parasite after oral administration for 4 days (Experiment 2). In kind it is functional. The settings on record: 96 h. Summed up:
(§2)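 P. berghei NY-infected mice given the compound orally once daily for 4 days, following a previously published protocol. Two separate groups of experiments were run, each with its own concurrent reference drugs.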

The subject of experiment [6] is Mus musculus. Briefly: In vivo antimalarial activity in mice (Mus musculus) infected with Plasmodium berghei NY malaria parasite after oral administration determined as parasite suppression at 10 mg/kg (Experiment 1). In kind it is functional. In outline: (§3)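 P. berghei NY-infected mice dosed orally at 10 mg/kg body weight, following a previously published protocol. Read-out is % suppression of parasite growth. Two separate groups of experiments were run, each with its own concurrent reference drugs.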

Experiment [7] relates to Mus musculus. Briefly: In vivo antimalarial activity in mice (Mus musculus) infected with Plasmodium berghei NY malaria parasite after oral administration for 4 days (Experiment 1). In kind it is functional. The settings on record: 96 h. Summed up: as §2
For experiment [8], the system named is Mus musculus. Briefly: In vivo antimalarial activity in mice (Mus musculus) infected with Plasmodium berghei NY malaria parasite after oral administration determined as parasite suppression at 10 mg/kg (Experiment 2). In kind it is functional. In outline:
as §3

Experiment [9] has as its system Mus musculus. As to the kind of experiment: In vivo antimalarial activity in mice (Mus musculus) infected with Plasmodium berghei NY malaria parasite after intravenous administration for 4 days (Experiment 1). The experiment is classed as functional. The settings on record: 96 h. Summed up:
as §1

Experiment [10] concerns Mus musculus. As to the kind of experiment: In vivo antimalarial activity in mice (Mus musculus) infected with Plasmodium berghei NY malaria parasite after intravenous administration determined as parasite suppression at 10 mg/kg (Experiment 2). In kind it is functional. Summed up: as §1
For experiment [11], the system named is Mus musculus. As to the kind of experiment: In vivo antimalarial activity in mice (Mus musculus) infected with Plasmodium berghei NY malaria parasite after intravenous administration for 4 days (Experiment 2). In kind it is functional. The settings on record: 96 h. In outline: as §1
For experiment [12], the system named is Mus musculus. As to the kind of experiment: In vivo antimalarial activity in mice (Mus musculus) infected with Plasmodium berghei NY malaria parasite after intravenous administration determined as parasite suppression at 10 mg/kg (Experiment 1). In kind it is functional. In outline: as §1

The term pIC50 denotes the IC50 on a negative log10 scale, so that one unit is a factor of ten. Low values mean a high IC50, high ones a low IC50. What is called ED50 is the dose at which the effect has come halfway, by size or by number of responders. A higher ED50 goes with a need for a large dose.

pIC50: −log10 of the molar value.

As to `C=C(CC1OC2O[C@]3(C)CCC4[C@H](C)CC[C@@H]([C@H]1C)C24OO3)CC1OC2O[C@]3(C)CC[C@H]4[C@H](C)CC[C@@H]([C@H]1C)C24OO3` (stereo partly specified), in the experiment on Plasmodium falciparum, the pIC50 was 7.62.
Same read-out and setting: the result for `C[C@@H]1CC[C@H]2[C@@H](C)C(CC(CO)CC3OC4O[C@]5(C)CC[C@H]6[C@H](C)CC[C@@H]([C@H]3C)C46OO5)OC3O[C@]4(C)CCC1C32OO4` (stereo partly specified) reads 9.06.
On the same count and under the same terms, the result for `C[C@@H]1CC[C@H]2[C@@H](C)C(CC(O)(CC3OC4O[C@]5(C)CC[C@H]6[C@H](C)CC[C@@H]([C@H]3C)C46OO5)c3ccc(C(=O)O)cc3)OC3O[C@]4(C)CCC1C32OO4` (stereo partly specified) reads 8.68.
Take `C[C@@H]1CC[C@H]2[C@@H](C)C(CC(COC(=O)CCC(=O)O)CC3OC4O[C@]5(C)CC[C@H]6[C@H](C)CC[C@@H]([C@H]3C)C46OO5)OC3O[C@]4(C)CCC1C32OO4` (stereo partly specified): the ED50 amounted to 2.2 mg/kg/day with Mus musculus [1] and 9 mg/kg/day in the experiment with Mus musculus [3]. Besides, the ED90 with Mus musculus [1] was determined as 6.3 mg/kg/day; in the experiment on Mus musculus [3] it was 15 mg/kg/day. Moreover, the Parasite suppression in the experiment on Mus musculus [2] was found to be 79.2%; in the experiment with Mus musculus [4] it was 81%. The molecule also showed a pIC50 in the experiment with Plasmodium falciparum of 8.70.
As to `C[C@H]1[C@H](OC(=O)CCC(=O)[O-])O[C@@H]2O[C@@]3(C)CC[C@H]4[C@H](C)CC[C@@H]1[C@@]24OO3.[Na+]` [SODIUM ARESUNATE], the ED50 in the experiment with Mus musculus [5] was found to be 5.5 mg/kg/day; in the experiment with Mus musculus [7], 10 mg/kg/day. In addition, the figures for the ED90 in the experiment on Mus musculus [5] and with Mus musculus [7] were 70 mg/kg/day and 39 mg/kg/day, respectively. Also, the Parasite suppression turned out to be 52.8% with Mus musculus [6] and 50.9% with Mus musculus [8].
As for `C[C@@H]1CC[C@H]2[C@@H](C)C(CC(O)(CC3OC4O[C@]5(C)CC[C@H]6[C@H](C)CC[C@@H]([C@H]3C)C46OO5)CS(=O)(=O)c3ccc(C(=O)O)cc3)OC3O[C@]4(C)CCC1C32OO4` (stereo partly specified), the ED50 with Mus musculus [1] is 2.7 mg/kg/day; in the experiment on Mus musculus [3], 7.5 mg/kg/day. The ED90 in the experiment with Mus musculus [1] turned out to be 10 mg/kg/day; in the experiment on Mus musculus [3], 35 mg/kg/day. Besides, the Parasite suppression in the experiment with Mus musculus [2] amounted to 46.1%; in the experiment with Mus musculus [4] it was 83.4%. Besides, in the experiment with Plasmodium falciparum, the pIC50 was 8.62.
Regarding `C[C@H]1[C@@H](CC(O)(CO)C[C@H]2O[C@@H]3O[C@]4(C)CC[C@H]5[C@H](C)CC[C@@H]([C@H]2C)[C@@]35OO4)O[C@@H]2O[C@]3(C)CC[C@H]4[C@H](C)CC[C@@H]1[C@@]24OO3` (stereo partly specified), the pIC50 with Plasmodium falciparum is 9.23.
With `C[C@@H]1CC[C@H]2[C@@H](C)C(CC(O)(COC(=O)CCC(=O)O)CC3OC4O[C@]5(C)CC[C@H]6[C@H](C)CC[C@@H]([C@H]3C)C46OO5)OC3O[C@]4(C)CCC1C32OO4` (stereo partly specified) [TERTIARY ALCOHOL PRIMARY SUCCINATEESTER], the ED50 in the experiment with Mus musculus [1] is 2.4 mg/kg/day; with Mus musculus [3] it was 4.8 mg/kg/day. Further, the ED90 in the experiment on Mus musculus [1] stood at 11 mg/kg/day; in the experiment with Mus musculus [3], 34 mg/kg/day. Moreover, the Parasite suppression turned out to be 55.4% in the experiment with Mus musculus [2] and 83.4% in the experiment with Mus musculus [4]. The pIC50 in the experiment on Plasmodium falciparum is 8.52.
With `C[C@@H]1CC[C@H]2[C@@H](C)C(=O)O[C@@H]3O[C@@]4(C)CC[C@@H]1[C@]32OO4` [ARTEMISININ], the pIC50 in the experiment on Plasmodium falciparum was 8.05.
The same measure, in the same setting: the result for `C[C@@H]1CC[C@H]2[C@@H](C)C(CC(=O)CC3OC4O[C@]5(C)CC[C@H]6[C@H](C)CC[C@@H]([C@H]3C)C46OO5)OC3O[C@]4(C)CCC1C32OO4` (stereo partly specified) reads 9.04.
For `C[C@@H]1[C@H](OCc2ccc(C(=O)O)cc2)O[C@@H]2O[C@@]3(C)CC[C@@H]4[C@@H](C)CC[C@@H]1[C@]24OO3` (stereo in doubt) [ARTELINIC ACID], the ED50 was determined as 11 mg/kg/day in the experiment with Mus musculus [9] and 5.6 mg/kg/day with Mus musculus [11]. For the same molecule, the ED90 in the experiment with Mus musculus [9] was 25 mg/kg/day; in the experiment with Mus musculus [11] it was 43 mg/kg/day. The Parasite suppression in the experiment on Mus musculus [10] was 42.4%; in the experiment with Mus musculus [12], 54.7%.
Consider `C[C@@H]1CC[C@H]2[C@@H](C)C(CC3(CC4OC5O[C@]6(C)CC[C@H]7[C@H](C)CC[C@@H]([C@H]4C)C57OO6)CO3)OC3O[C@]4(C)CCC1C32OO4` (stereo partly specified), for which the pIC50 with Plasmodium falciparum was 8.55.
Still for that read-out and setting: the value for `C[C@@H]1CC[C@H]2[C@@H](C)C(CC(COC(=O)c3ccncc3)CC3OC4O[C@]5(C)CC[C@H]6[C@H](C)CC[C@@H]([C@H]3C)C46OO5)OC3O[C@]4(C)CCC1C32OO4` (stereo partly specified) was 8.77.
